Results pooled from the literature.
Compare with care: the assays were run in different laboratories. pEC50, pIC50: −log10 of the molar value.

| Structure (SMILES) | target or system | test | setting | measurement | result |
| --- | --- | --- | --- | --- | --- |
| CC(O)CSc1nnc(-c2cc3ccccc3o2)n1-c1ccccc1 (stereo not shown) | Escherichia coli | microbial growth, disc diffusion | 25 µg/disc | inhibition zone | 10.3 mm |
| Cc1c(C(=O)O)ccc2c3n(nc12)[C@@H]1[C@H](C3)N(CC2CC2)[C@@]2(C(=O)Nc3cc(Cl)ccc32)[C@H]1c1cccc(Cl)c1F | human Fibroblast | cell growth or viability, ATP luminescence | 72 h | GI50 | 5 nM |
| C=CC(=O)NC1CCN(c2ncc3ncnc(Nc4ccc(Oc5ccc6c(c5)ncn6C)c(C)c4)c3n2)CC1 | IM95 | cell growth or viability | – | pEC50 | 7.27 |
| Cc1nc(Nc2ccc3c(c2)/C(=C/c2ccccc2C)C(=O)N3C)c2ccccc2n1 | BEAS-2B | cell growth or viability, MTT | – | pIC50 | 4.81 |
| COc1cc(C=Nc2ccc(C)cc2Cl)ccc1O | Escherichia coli | microbial growth, disc diffusion | 2000 µg/mL, 24 h | inhibition zone | 14.8 mm |
| CC(C)c1ccccc1[C@@H]1CCCN1C1CC2(CCN(c3ccc(C(=O)NS(=O)(=O)c4ccc(NC[C@H]5CC[C@](C)(O)CC5)c([N+](=O)[O-])c4)c(Oc4cnc5[nH]ccc5c4)c3)CC2)C1 | MV4-11 | cell growth or viability, ATP luminescence | 48 h | pIC50 | 8.92 |
| CN(C)[C@@H]1C(O)=C(C(N)=O)C(=O)[C@@]2(O)C(O)=C3C(=O)c4c(O)cccc4[C@@](C)(O)[C@H]3C[C@@H]12 | Escherichia coli | microbial growth, disc diffusion | 100 µg/mL, 24 h | inhibition zone | 0 mm |
| COc1cc2ncnc(N(C)c3ccc4c(c3)/C(=C/c3cccc(Cl)c3)C(=O)N4C)c2cc1OC | BEAS-2B | cell growth or viability, MTT | – | pIC50 | 5.00 |
| CC(O)CSc1nnc(-c2ccccc2)n1-c1ccccc1 (stereo not shown) | Staphylococcus aureus | microbial growth, disc diffusion | 25 µg/disc | inhibition zone | 10 mm |
| CC1(C)CCC(CN2CCN(c3ccc(C(=O)NS(=O)(=O)c4ccc(NCC5CCOCC5)c([N+](=O)[O-])c4)c(Oc4cnc5[nH]ccc5c4)c3)CC2)=C(c2ccc(Cl)cc2)C1 | KMS-12-PE | cell growth or viability, ATP luminescence | 48 h | pIC50 | 7.89 |
